In ChEMBL document CHEMBL3286300, “Fluorine modulates species selectivity in the triazolopyrimidine class of Plasmodium falciparum dihydroorotate dehydrogenase inhibitors” (J Med Chem, 2014):
pIC50, pKd: −log10 of the molar value.

What was measured:
[1] = biological target: T1, Dihydroorotate dehydrogenase (Plasmodium falciparum, UniProt Q54A96); test: Inhibition of N-terminal His6-tagged recombinant Plasmodium falciparum DHODH (amino acid residues 158 to 569) expressed in Escherichia coli BL21 cells assessed as orotic acid production using dihydroorotate as substrate by DCIP dye-based assay
T1 sequence (Q54A96 whole entry): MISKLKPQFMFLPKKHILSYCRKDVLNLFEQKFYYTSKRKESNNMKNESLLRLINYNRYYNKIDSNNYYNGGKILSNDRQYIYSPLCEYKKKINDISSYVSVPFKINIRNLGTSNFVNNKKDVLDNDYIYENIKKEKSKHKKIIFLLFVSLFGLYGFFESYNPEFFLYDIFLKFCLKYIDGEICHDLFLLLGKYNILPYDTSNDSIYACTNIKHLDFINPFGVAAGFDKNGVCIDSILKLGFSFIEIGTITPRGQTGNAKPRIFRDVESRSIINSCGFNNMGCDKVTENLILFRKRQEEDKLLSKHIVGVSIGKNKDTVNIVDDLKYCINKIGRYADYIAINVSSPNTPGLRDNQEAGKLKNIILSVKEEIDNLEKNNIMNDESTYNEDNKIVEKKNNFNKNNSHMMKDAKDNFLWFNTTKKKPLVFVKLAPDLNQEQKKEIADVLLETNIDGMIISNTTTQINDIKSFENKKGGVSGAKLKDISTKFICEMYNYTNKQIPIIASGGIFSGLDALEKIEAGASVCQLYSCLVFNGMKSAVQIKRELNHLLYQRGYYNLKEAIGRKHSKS
Outline: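 The assay buffer was 100 mM Hepes pH 8.0, 150 mM NaCl, 10% glycerol, 0.1% Triton, with 0.2 mM DHO, 0.02 mM CoQD and 0.12 mM DCIP. Runs started with 2–10 nM enzyme at 25 °C, reading A600 initial rates. Inhibitor was 0.01–100 μM in 3-fold steps, in triplicate. IC50 came from a three-parameter log[I]-response fit.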

[2] = Partition coefficient, log D of the compound at pH 7.4 by chromatography; type: physicochemical; conditions: octanol/water
Outline: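 LogD at pH 7.4 estimated from chromatographic retention, compared against standards of known partition coefficient.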

[3] = biological target: T2, Dihydroorotate dehydrogenase (quinone), mitochondrial (Homo sapiens, UniProt Q02127); test: Inhibition of C-terminal His6-tagged human DHODH (amino acid residues 33 to 396) expressed in Escherichia coli BL21 cells assessed as orotic acid production using dihydroorotate as substrate by direct assay in presence of oxygen depleting system
T2 sequence (Q02127 whole entry, the tested form may be a part): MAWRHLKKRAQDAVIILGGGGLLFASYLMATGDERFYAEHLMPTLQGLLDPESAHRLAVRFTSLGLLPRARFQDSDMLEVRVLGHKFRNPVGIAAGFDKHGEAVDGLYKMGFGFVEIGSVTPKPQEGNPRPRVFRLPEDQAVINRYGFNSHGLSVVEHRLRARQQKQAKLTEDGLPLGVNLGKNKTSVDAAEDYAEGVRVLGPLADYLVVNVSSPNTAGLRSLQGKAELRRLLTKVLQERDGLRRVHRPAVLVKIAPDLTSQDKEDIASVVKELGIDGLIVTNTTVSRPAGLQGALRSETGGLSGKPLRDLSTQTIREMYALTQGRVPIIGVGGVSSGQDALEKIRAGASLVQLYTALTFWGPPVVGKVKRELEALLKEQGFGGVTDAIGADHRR

BL21 [4] = test: Ratio of IC50 for C-terminal His6-tagged human DHODH (amino acid residues 30 to 396) L359A mutant expressed in Escherichia coli BL21 cells to IC50 for C-terminal His6-tagged wild type human DHODH (amino acid residues 30 to 396) expressed in Escherichia coli BL21 cells
[5] = biological target: Dihydroorotate dehydrogenase (quinone), mitochondrial (Mus musculus, UniProt O35435); test: Inhibition of mouse DHODH (amino acid residues 30 to 396) expressed in Escherichia coli BL21 cells assessed as orotic acid production using dihydroorotate as substrate by DCIP dye-based assay
Sequence of Dihydroorotate dehydrogenase (quinone), mitochondrial (Mus musculus, UniProt O35435) (O35435 whole entry, the tested form may be a part): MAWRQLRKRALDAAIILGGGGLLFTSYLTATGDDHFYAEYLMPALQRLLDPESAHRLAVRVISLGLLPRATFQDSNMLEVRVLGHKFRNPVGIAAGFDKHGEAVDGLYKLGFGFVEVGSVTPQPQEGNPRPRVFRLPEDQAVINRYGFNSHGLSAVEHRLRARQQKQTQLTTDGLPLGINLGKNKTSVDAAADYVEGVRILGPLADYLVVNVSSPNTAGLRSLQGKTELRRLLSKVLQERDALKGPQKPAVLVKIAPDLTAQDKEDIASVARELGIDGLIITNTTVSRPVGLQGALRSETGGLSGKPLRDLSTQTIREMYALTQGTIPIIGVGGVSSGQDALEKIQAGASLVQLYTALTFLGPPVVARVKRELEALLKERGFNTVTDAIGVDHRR
Outline: (§1)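 Assay buffer 100 mM Hepes pH 8.0, 150 mM NaCl, 10% glycerol, 0.1% Triton, with 0.2 mM DHO, 0.02 mM CoQD and 0.12 mM DCIP. DCIP reduction read at 600 nm, 25 °C, started with 2–10 nM enzyme. Inhibitor 0.01–100 μM in 3-fold steps, triplicate. IC50 from a three-parameter fit of vi/vo.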

[6] = Inhibition of C-terminal His6-tagged human DHODH (amino acid residues 30 to 396) L359A mutant expressed in Escherichia coli BL21 cells assessed as orotic acid production using dihydroorotate as substrate by direct assay in presence of oxygen depleting system
BL21 [7] = test: Selectivity ratio of IC50 for C-terminal His6-tagged human DHODH (amino acid residues 30 to 396) expressed in Escherichia coli BL21 cells to IC50 for N-terminal His6-tagged recombinant Plasmodium falciparum DHODH (amino acid residues 158 to 569) expressed in Escherichia coli BL21 cells
[8] = biological target: T3, Dihydroorotate dehydrogenase (quinone), mitochondrial (Rattus norvegicus, UniProt Q63707); test: Binding affinity to rat DHODH by isothermal titration calorimetry
T3 sequence (Q63707 whole entry): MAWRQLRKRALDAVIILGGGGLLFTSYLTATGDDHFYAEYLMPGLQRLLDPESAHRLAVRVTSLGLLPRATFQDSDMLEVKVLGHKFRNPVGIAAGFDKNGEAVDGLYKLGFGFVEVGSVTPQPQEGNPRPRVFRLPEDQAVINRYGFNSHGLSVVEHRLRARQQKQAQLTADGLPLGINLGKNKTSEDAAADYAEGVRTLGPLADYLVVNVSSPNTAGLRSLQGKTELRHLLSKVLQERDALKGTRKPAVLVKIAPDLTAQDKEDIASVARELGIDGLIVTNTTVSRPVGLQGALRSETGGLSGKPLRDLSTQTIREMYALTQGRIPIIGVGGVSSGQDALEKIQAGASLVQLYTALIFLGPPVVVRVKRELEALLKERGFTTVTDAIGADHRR
Outline: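 Run at 30 °C in 10 mM Hepes pH 7.8, 20 mM NaCl, 5% glycerol, 1 mM LDAO, 0.2% DMSO. Rat DHODH (5–8 μM) in the cell, titrated with 50 μM inhibitor. Triplicate runs, analysed with NITPIC and SEDPHAT.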

[9] = biological target: T1, Dihydroorotate dehydrogenase; test: Binding affinity to Plasmodium falciparum DHODH by isothermal titration calorimetry
Outline: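 ITC at 30 °C in 10 mM Hepes pH 7.8, 20 mM NaCl, 5% glycerol, 1 mM LDAO, 0.2% DMSO. PfDHODH (5–10 μM) in the cell was titrated with 50 μM inhibitor. Triplicate runs.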

[10] = biological target: T2, Dihydroorotate dehydrogenase (quinone), mitochondrial; test: Inhibition of C-terminal His6-tagged human DHODH (amino acid residues 30 to 396) expressed in Escherichia coli BL21 cells assessed as orotic acid production using dihydroorotate as substrate by DCIP dye-based assay; outline: as §1
[11] = Inhibition of C-terminal His6-tagged human DHODH (amino acid residues 30 to 396) R136A mutant expressed in Escherichia coli BL21 cells assessed as orotic acid production using dihydroorotate as substrate by direct assay in presence of oxygen depleting system
[12] = Inhibition of C-terminal His6-tagged human DHODH (amino acid residues 30 to 396) L46A mutant expressed in Escherichia coli BL21 cells assessed as orotic acid production using dihydroorotate as substrate by direct assay in presence of oxygen depleting system
[13] = Inhibition of C-terminal His6-tagged human DHODH (amino acid residues 30 to 396) H56A mutant expressed in Escherichia coli BL21 cells assessed as orotic acid production using dihydroorotate as substrate by direct assay in presence of oxygen depleting system
Plasmodium falciparum = test: Antimalarial activity against Plasmodium falciparum 3D7 infected in RBC after 72 hrs by SYBR green dye based flow cytometry; type: functional, organism-based; conditions: 3D7, 72 h
[14] = biological target: T3, Dihydroorotate dehydrogenase (quinone), mitochondrial; test: Inhibition of rat DHODH (amino acid residues 30 to 396) expressed in Escherichia coli BL21 cells assessed as orotic acid production using dihydroorotate as substrate by DCIP dye-based assay; outline: as §1
BL21 [15] = test: Ratio of IC50 for C-terminal His6-tagged human DHODH (amino acid residues 30 to 396) R136A mutant expressed in Escherichia coli BL21 cells to IC50 for C-terminal His6-tagged wild type human DHODH (amino acid residues 30 to 396) expressed in Escherichia coli BL21 cells
BL21 [16] = test: Ratio of IC50 for C-terminal His6-tagged human DHODH (amino acid residues 30 to 396) L46A mutant expressed in Escherichia coli BL21 cells to IC50 for C-terminal His6-tagged wild type human DHODH (amino acid residues 30 to 396) expressed in Escherichia coli BL21 cells
[17] = Inhibition of dog DHODH (amino acid residues 48 to 414) expressed in Escherichia coli BL21 cells assessed as orotic acid production using dihydroorotate as substrate by DCIP dye-based assay; set-up: species or system Canis lupus familiaris; outline: as §1

SMILES	pIC50 [1]	logD [2]	pIC50 [3]	Ratio IC50 (BL21 [4])	pIC50 [5]	pIC50 [6]	Ratio IC50 (BL21 [7])	pKd [8]	pKd [9]	pIC50 [10]	pIC50 [11]	pIC50 [12]	pIC50 [13]	pIC50 (Plasmodium falciparum)	pIC50 [14]	Ratio IC50 (BL21 [15])	Ratio IC50 (BL21 [16])	pIC50 [17]
Cc1cc(Nc2cc(F)c(C(F)(F)F)c(F)c2)n2nc(C(C)(F)F)nc2n1	7.70	4.46	5.57	> 50	6.74	< 4.00	100	7.32	8.29	5.68	< 4.00	< 4.00	5.28	7.92	6.89	50	50	6.15
Cc1cc(Nc2cc(F)c(C(F)(F)F)c(F)c2)n2ncnc2n1	–	–	–	–	< 4.52	–	> 769	–	–	< 4.00	–	–	–	–	4.43	–	–	< 4.00
Cc1cc(Nc2ccc(C(F)(F)F)cc2)n2nc(C(C)(F)F)nc2n1	7.34	4.05	< 4.00	–	–	< 4.00	–	–	7.57	< 4.00	< 4.00	< 4.00	< 4.00	8.44	–	–	–	< 4.00
Cc1cc(Nc2cc(F)c(C(F)(F)F)c(F)c2)n2nc(C(F)(F)F)nc2n1	7.66	5.01	5.68	10	7.06	4.46	–	–	8.02	5.80	< 4.00	< 4.00	6.05	8.74	7.31	50	50	6.49
Cc1cc(Nc2ccc(C(F)(F)F)cc2)n2nc(C(F)(F)F)nc2n1	–	–	–	–	5.01	–	–	–	–	< 4.00	–	–	–	8.20	5.46	–	–	4.07
Cc1cc(Nc2ccc(C(F)(F)F)cc2)n2ncnc2n1	–	3.55	–	–	< 4.00	–	–	–	–	–	–	–	–	–	–	–	–	< 4.00
Cc1cc(Nc2ccc(C(F)(F)F)c(F)c2)n2nc(C(C)(F)F)nc2n1	7.46	4.25	4.35	–	5.80	< 4.00	–	–	8.01	4.77	< 4.00	< 4.00	4.17	8.41	6.10	–	–	5.14
